Active and inactive are the calls of the source. The calls are words filed in the database; no cut-off is given here.
Tests used:
[1] = molecular target: T1, 11-beta-hydroxysteroid dehydrogenase type 2 (Homo sapiens) (UniProt P80365); assay: Inhibition of human recombinant 11beta-HSD2 expressed in HEK293 cell using [1,2,6,7-3H]cortisol as substrate at 2 uM after 10 mins by scintillation counting analysis; assay type: cell-based
T1 sequence (whole entry): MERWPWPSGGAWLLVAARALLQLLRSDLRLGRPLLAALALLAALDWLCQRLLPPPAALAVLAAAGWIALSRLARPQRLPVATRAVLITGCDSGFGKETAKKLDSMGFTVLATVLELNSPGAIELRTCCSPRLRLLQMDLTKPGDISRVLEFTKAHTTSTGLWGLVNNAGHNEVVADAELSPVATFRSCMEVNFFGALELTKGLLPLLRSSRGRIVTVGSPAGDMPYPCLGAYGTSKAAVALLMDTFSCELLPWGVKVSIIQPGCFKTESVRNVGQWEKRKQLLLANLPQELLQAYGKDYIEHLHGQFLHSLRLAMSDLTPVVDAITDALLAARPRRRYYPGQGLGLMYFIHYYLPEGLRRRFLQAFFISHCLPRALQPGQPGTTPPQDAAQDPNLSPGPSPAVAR
Outline: (§1)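 Recombinant human 11β-HSD1 or 11β-HSD2 stably transfected in HEK-293 cells, following a previously described procedure.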

[2] = molecular target: T2, Peroxisomal multifunctional enzyme type 2 (Homo sapiens) (UniProt P51659); assay: Inhibition of human recombinant 17beta-HSD4 SDR domain expressed in Escherichia coli using [6,7-3H]E2 as substrate at 1 uM by scintillation counting analysis
T2 sequence (whole entry): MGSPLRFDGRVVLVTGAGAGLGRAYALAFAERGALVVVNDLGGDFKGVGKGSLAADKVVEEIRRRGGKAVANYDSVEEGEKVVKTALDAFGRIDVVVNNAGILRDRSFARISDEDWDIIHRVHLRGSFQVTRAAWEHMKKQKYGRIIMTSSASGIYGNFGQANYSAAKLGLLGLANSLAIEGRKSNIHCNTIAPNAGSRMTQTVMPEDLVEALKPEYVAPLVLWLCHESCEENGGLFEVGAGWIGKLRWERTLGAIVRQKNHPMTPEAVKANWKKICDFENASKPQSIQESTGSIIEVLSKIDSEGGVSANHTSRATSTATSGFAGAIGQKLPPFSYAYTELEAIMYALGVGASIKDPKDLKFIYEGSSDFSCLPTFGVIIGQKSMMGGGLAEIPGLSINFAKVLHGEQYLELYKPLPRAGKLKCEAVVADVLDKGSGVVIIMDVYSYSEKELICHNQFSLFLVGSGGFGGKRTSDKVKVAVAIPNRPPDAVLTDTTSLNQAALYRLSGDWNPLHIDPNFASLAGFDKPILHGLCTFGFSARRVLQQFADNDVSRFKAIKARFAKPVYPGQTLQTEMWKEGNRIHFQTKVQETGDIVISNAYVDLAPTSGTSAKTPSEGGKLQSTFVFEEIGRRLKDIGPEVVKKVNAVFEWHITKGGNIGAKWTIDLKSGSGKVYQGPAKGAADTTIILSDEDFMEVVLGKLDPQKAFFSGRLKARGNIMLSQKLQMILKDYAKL

[3] = molecular target: T3, 17-beta-hydroxysteroid dehydrogenase type 2 (Homo sapiens) (UniProt P37059); details: Placenta, Microsomal, at 1 µM;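 further: [3H]estradiol served as substrate, with HPLC analysis after 20 min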
T3 sequence (whole entry): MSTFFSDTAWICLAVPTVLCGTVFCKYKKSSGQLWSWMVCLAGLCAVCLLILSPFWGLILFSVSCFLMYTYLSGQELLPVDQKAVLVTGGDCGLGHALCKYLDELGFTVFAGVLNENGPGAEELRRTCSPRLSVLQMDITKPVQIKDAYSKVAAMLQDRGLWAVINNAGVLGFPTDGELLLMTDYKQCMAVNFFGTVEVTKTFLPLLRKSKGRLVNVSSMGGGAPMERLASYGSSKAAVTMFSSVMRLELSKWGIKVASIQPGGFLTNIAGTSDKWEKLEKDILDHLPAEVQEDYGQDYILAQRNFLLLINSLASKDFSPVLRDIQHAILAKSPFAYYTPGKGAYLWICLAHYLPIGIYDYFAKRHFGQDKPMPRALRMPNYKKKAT

Callithrix jacchus = species: Callithrix jacchus; assay: Inhibition of 17beta-HSD2 in common marmoset placental microsomal fraction assessed as inhibition of [3H]E2 conversion to E1 at 1 uM by scintillation counting analysis; assay type: microsomes; details: Placenta
Outline: (§2)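 Cell-free assay measuring percent inhibition of the E2-to-E1 transformation. Enzyme source was the microsomal fraction of rat or mouse liver, or of Callithrix jacchus placenta for the marmoset.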

[4] = molecular target: T4, Estradiol 17-beta-dehydrogenase 2 (Rattus norvegicus) (UniProt Q62730); assay: Inhibition of 17beta-HSD2 in rat liver microsomal fraction assessed as inhibition of [3H]E2 conversion to E1 at 1 uM by scintillation counting analysis; assay type: microsomes; outline: as §2
T4 sequence (whole entry): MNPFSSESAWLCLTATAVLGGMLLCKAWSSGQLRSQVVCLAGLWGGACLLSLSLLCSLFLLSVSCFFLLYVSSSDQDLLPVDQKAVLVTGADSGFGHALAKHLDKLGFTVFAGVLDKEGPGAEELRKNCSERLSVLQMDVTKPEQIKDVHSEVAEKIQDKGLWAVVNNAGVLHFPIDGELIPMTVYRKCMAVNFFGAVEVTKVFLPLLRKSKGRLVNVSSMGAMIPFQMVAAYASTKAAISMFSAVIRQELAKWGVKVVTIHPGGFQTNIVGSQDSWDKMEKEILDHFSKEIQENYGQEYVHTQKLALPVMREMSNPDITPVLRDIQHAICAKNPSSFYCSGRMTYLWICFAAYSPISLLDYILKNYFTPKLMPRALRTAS

[5] = molecular target: 11-beta-hydroxysteroid dehydrogenase 1 (Homo sapiens, UniProt P28845); assay: Inhibition of human recombinant 11beta-HSD1 expressed in HEK293 cell using [1,2-3H]Cortisone as substrate at 2 uM after 10 mins by scintillation counting analysis; assay type: cell-based; outline: as §1
11-beta-hydroxysteroid dehydrogenase 1, sequence (P28845 whole entry, looked up): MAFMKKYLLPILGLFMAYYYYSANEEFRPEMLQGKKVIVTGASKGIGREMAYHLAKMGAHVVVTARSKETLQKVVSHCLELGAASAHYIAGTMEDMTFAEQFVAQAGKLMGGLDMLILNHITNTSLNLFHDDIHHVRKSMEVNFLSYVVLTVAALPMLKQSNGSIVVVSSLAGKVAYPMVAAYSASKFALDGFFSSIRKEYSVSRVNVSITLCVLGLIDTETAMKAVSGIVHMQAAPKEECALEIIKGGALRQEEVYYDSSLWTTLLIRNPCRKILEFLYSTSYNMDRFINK

[6] = molecular target: T5, Aldo-keto reductase family 1 member C3 (Homo sapiens) (UniProt P42330); assay: Inhibition of human recombinant 17beta-HSD5 expressed in Escherichia coli using [1,2,6,7-3H]A-dione as substrate at 1 uM by scintillation counting analysis
T5 sequence (whole entry): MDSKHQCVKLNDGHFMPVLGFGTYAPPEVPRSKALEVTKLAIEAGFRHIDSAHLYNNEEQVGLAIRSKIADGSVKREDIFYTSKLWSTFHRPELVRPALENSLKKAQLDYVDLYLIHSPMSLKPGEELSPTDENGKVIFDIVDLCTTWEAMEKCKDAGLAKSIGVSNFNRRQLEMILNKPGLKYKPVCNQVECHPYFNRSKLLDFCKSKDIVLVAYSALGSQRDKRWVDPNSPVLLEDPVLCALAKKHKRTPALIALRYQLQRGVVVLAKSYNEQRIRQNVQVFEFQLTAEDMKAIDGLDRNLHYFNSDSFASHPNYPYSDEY

SMILES | inhibition [1] [%] | inhibition [2] | inhibition [3] [%] | inhibition (Callithrix jacchus) [%] | inhibition [4] | inhibition [5] [%] | inhibition [6] [%]
COc1cccc(-c2ccc(C(=O)N(C)Cc3cccc(O)c3)s2)c1F | 10 | inactive | 89 | 47 | 25% | 68 | 33
COc1cccc(N(C)C(=O)c2ccc(-c3cccc(OC)c3F)s2)c1 | 8 | inactive | 93 | 45 | inactive | 9 | 26
